IDH1 mut inh = blocks human IDH1 R132H reductase activity; O75874; diaphorase/resazurin fluorescence, 60 min; inhibition, % at 10 µM; 0.18% of 70,000 active; in the data active = inhibition above about 34%; inconclusive = no clear call, values can overlap the other calls; inactive = below about 11%;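 also: 0% = DMSO and 100% = no enzyme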
GASC1 inh = inhibitors of human demethylase GASC-1 KDM4C | Q9H3R0 | GST-KDM4C 2-372, H3K9me3 peptide, LANCE TR-FRET | inhibition, % at 12.5 µM | 0.15% of 96,000 active | AID 720574;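 active = mean replicate inhibition above about 25%, with at least 55% of replicates also reaching it, limit read from the data, passing the limit was not always enough; inconclusive = only one of those two conditions met; inactive = neither condition met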
Target sequence (Q9H3R0 2-372 limits assumed): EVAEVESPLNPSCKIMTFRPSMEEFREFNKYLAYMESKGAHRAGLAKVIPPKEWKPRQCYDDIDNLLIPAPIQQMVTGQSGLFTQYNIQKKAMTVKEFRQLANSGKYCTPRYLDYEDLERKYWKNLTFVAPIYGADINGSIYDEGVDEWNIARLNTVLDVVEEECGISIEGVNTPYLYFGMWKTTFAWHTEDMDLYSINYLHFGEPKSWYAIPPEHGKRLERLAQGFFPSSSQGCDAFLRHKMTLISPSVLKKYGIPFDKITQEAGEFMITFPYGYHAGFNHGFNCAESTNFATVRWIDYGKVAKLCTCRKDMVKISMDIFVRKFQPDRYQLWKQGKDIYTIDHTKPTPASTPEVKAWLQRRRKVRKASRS
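Material: GST-tagged GASC-1 (JMJD2C) catalytic fragment, aa 2-372 / Quantity: enzyme final amount 10 nM / Medium: HEPES buffer, pH 7.5, plus ascorbate / Doses: one test concentration per compound / Incubation: 30 min reaction, 60 min detection, RT / Measured by: LANCE TR-FRET / Read-out: inhibition from TR-FRET ratio decrease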
T cruzi growth-1 = T. cruzi proliferation inhibition; T. cruzi beta-gal in NIH3T3, GalScreen luminescence, 90 h; inhibition, % at 8.34 µM; AID 624255; 5.9% of 77,000 active;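 active = mean inhibition above about 93%, with at least 55% of replicates each passing it, limit read from the data, passing the limit was not always enough; inconclusive = only one of those two conditions holds; inactive = neither condition holds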
T cruzi growth-2 = Trypanosoma cruzi proliferation inhibition; shares compounds with T cruzi growth-1; T. cruzi beta-gal in NIH3T3, GalScreen luminescence, 90 h; inhibition, % at 8.35 µM; 72% of 5,600 active; AID 651739;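 active = mean replicate inhibition above about 95% and at least 55% of replicates individually reaching it, limit read from the data; inconclusive = only one of the two criteria is met; inactive = neither criterion is met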
T cruzi growth-3 = Trypanosoma cruzi proliferation inhibition; AID 651740; inhibition, % at 2.09 µM; T. cruzi beta-gal in NIH3T3, GalScreen luminescence, 90 h; shares compounds with T cruzi growth-1; 21% of 5,600 active;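 active = mean inhibition above about 95%, with at least 55% of replicates also reaching it, limit read from the data; inconclusive = meets just one of the two conditions; inactive = meets neither condition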;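 also: plate controls were neutral control median for no effect and positive control median for full effect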
3T3 cytotox = cytotoxicity in mouse NIH/3T3 fibroblasts | shares compounds with T cruzi growth-1 | NIH/3T3 viability, CellTiter-Glo ATP luminescence, 90 h | cytotoxicity (signal decrease), % at 8.35 µM | 14% of 5,600 active | AID 651742;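 active = mean signal decrease across replicates above about 35% based on untreated-well scatter, with enough replicates individually passing, limit read from the data; inconclusive = no rule stated though some were filed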;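 also: 0% = median of neutral control wells and 100% = median of positive control wells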
NIH3T3 tox 2 = cytotoxicity in mouse NIH/3T3 fibroblasts. shares compounds with T cruzi growth-1. NIH/3T3 viability, CellTiter-Glo ATP luminescence, 90 h. inhibition, % at 24.9 µM. 56% of 5,600 active. AID 651744;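 active = mean loss of cell viability signal at or above a set limit, and enough replicates individually reaching it; inconclusive = meets only the mean limit or only the replicate share; inactive = meets neither condition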;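 also: 0% = median of neutral control wells and 100% = median of positive control wells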
Active calls of the source: *; ? = inconclusive; / = no result given. Many of the other results were omitted from the sample, so hits are more common in it than they were.

SMILES	IDH1 mut inh	GASC1 inh	T cruzi growth-1	T cruzi growth-2	T cruzi growth-3	3T3 cytotox	NIH3T3 tox 2
C[C@@H]1CN([C@H](C)CO)C(=O)c2cccc(NC(=O)c3ccncc3)c2O[C@@H]1CN(C)Cc1ccc(Oc2ccccc2)cc1	0	2	74	/	/	/	/
O=[N+]([O-])c1ccc(N2CCN(S(=O)(=O)c3cccs3)CC2)cc1NCc1ccco1	0	/	/	/	/	/	/
C[C@@H]1CN([C@@H](C)CO)C(=O)Cc2cc(NC(=O)c3ccncc3)ccc2O[C@H]1CN(C)Cc1ccc(Oc2ccccc2)cc1	0	-1	105*	105*	84	24	103*
C[C@H](O)C#Cc1ccc2c(c1)O[C@@H](CN(C)Cc1ccccn1)[C@@H](C)CN([C@H](C)CO)S2(=O)=O	/	0	0	/	/	/	/
CN(C)c1ccc2c(c1)[C@@H]1C[C@@H](CC(=O)NCc3ccc4c(c3)OCO4)O[C@@H](CO)[C@@H]1O2	-7	13	121*	106*	17	4	-1
C/C=C/c1ccc([C@H]2[C@H](CO)N(c3nc(CC)cs3)[C@H]2CNC(C)C)cc1	/	0	90	/	/	/	/
N#C[C@H]1[C@@H](c2ccc(C3=CCCCC3)cc2)[C@@H](CO)N1C(=O)CN1CCOCC1	/	0	89	/	/	/	/
CS(=O)(=O)N1[C@H](C#N)[C@@H](c2ccccc2-c2ccc(F)cc2)[C@@H]1CO	/	0	/	/	/	/	/
C[C@@H]1CN([C@@H](C)CO)S(=O)(=O)c2ccc(-c3cccc(F)c3)cc2O[C@@H]1CN(C)C(=O)c1cccc(F)c1	0	1	51	/	/	/	/
N#C[C@@H]1[C@@H](c2ccc(C#Cc3ccccc3F)cc2)[C@H](CO)N1C(=O)C1CCCC1	/	-1	/	/	/	/	/
C[C@@H]1CCCCO[C@H](CN(C)Cc2ccccc2)[C@H](C)CN([C@@H](C)CO)C(=O)c2cc(NC(=O)c3ccncc3)ccc2O1	/	0	84	/	/	/	/
N#C[C@@H]1[C@@H](c2ccc(C3=CCCCC3)cc2)[C@H](CO)N1C(=O)NC1CCCC1	/	-1	/	/	/	/	/
O=C(C1CC1)N1CC[C@@H]2[C@@H](CO)Nc3ccc(-c4cccc(F)c4)cc3[C@@H]21	/	2	109*	101*	83	-1	26*
COc1ccc(CN(C)C[C@H]2OCCCC[C@@H](C)Oc3ccc(NS(=O)(=O)c4ccc(Cl)cc4)cc3C(=O)N([C@H](C)CO)C[C@H]2C)cc1	/	0	119*	115*	92	34	106*
N#C[C@H]1[C@@H](c2ccc(C#CC3CCCCC3)cc2)[C@@H](CO)N1C(=O)Nc1ccc(F)cc1	/	-1	/	/	/	/	/
Cc1ccc(S(=O)(=O)N2C[C@@H](O)COC[C@@H]3O[C@@H](CC(=O)N[C@@H]4CCN(Cc5ccccc5)C4)CC[C@H]32)cc1	/	-1	63	/	/	/	/
CCCC#Cc1ccc2c(c1)O[C@H](CN(C)Cc1ccccn1)[C@@H](C)CN([C@@H](C)CO)S2(=O)=O	0	3	?	99*	?	22	103*
COC(=O)C1=C(C)NC(C)=C(C(=O)OCCN(C)Cc2ccccc2)C1c1cccc([N+](=O)[O-])c1 (centres undefined)	-3	/	/	/	/	/	/
C[C@H]1CN([C@@H](C)CO)C(=O)c2cccc(NC(=O)c3ccncc3)c2O[C@H]1CN(C)Cc1ccc(C(=O)Nc2ccccc2N)cc1	0	-1	/	/	/	/	/
CC(C)C#Cc1cnc2c(c1)C(=O)N([C@@H](C)CO)C[C@H](C)[C@H](CN(C)C(=O)c1cccnc1)O2	0	1	-10	/	/	/	/
CCN1[C@@H]2c3ccc(C4=CCCCC4)c(=O)n3C[C@@H]2[C@@H](CO)[C@@H]1C(=O)NC1Cc2ccccc2C1	/	4	105*	106*	25	18	41*
N#C[C@@H]1[C@H](c2ccc(-c3ccc(F)cc3)cc2)[C@@H](CO)N1c1nc(-c2ccccc2)cs1	/	-5	/	/	/	/	/
C[C@@H]1CN([C@H](C)CO)C(=O)c2cc(/C=C/c3ccccc3)cnc2O[C@H]1CN(C)Cc1ccccc1F	-1	-1	87*	103*	?	10	103*
C[C@@H]1CN([C@H](C)CO)C(=O)c2cc(NC(=O)Nc3cccc4ccccc34)ccc2O[C@@H](C)CCCCO[C@H]1CN(C)Cc1ccc(C(F)(F)F)cc1	4	-1	123	/	/	/	/
O=C(NC1CCCC1)[C@@H]1[C@@H](CO)[C@@H]2Cn3c(ccc(-c4ccccc4)c3=O)[C@H]1N2CC1CC1	/	1	/	/	/	/	/

Source: PubChem BioAssay
